Here are results for 21 compounds from ChEMBL document CHEMBL3091445, “The 3,7-diazabicyclo[3.3.1]nonane scaffold for subtype selective nicotinic acetylcholine receptor ligands. Part 2: carboxamide derivatives with different spacer motifs” (Bioorg Med Chem, 2013).

Assay [1] in a line: Displacement of [3H]epibatidine from calf adrenal alpha3beta4 nAChR after 90 mins by liquid scintillation counting analysis. The arrangement: species or system Bos taurus. A general note: In a radioligand displacement assay an active substance lowers the binding of a labelled ligand.
Assay [2] is described as follows: Displacement of [3H]epibatidine from Torpedo californica electroplax (alpha1)2beta1gammadelta nAChR after 90 mins by liquid scintillation counting analysis. The arrangement: species or system Tetronarce californica.
Assay [3] addresses Neuronal acetylcholine receptor subunit alpha-7 (Rattus norvegicus, UniProt Q05941). In words: Displacement of [3H]methyllycaconitine from Sprague-Dawley rat brain alpha7 nAChR after 120 mins by liquid scintillation counting analysis. In kind it is tissue-based. The essentials: (§1)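 Radioligand competition binding gave Ki values, reported as mean ± SEM from 2–10 independent experiments.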

Assay [4] has as its target Neuronal acetylcholine receptor; alpha4/beta2 (Rattus norvegicus, UniProt P09483+P12390). In words: Displacement of [3H]epibatidine from Sprague-Dawley rat brain alpha4beta2 nAChR after 90 mins by liquid scintillation counting analysis. The essentials:
as §1

Chain of Neuronal acetylcholine receptor; alpha4/beta2 (P09483 whole entry): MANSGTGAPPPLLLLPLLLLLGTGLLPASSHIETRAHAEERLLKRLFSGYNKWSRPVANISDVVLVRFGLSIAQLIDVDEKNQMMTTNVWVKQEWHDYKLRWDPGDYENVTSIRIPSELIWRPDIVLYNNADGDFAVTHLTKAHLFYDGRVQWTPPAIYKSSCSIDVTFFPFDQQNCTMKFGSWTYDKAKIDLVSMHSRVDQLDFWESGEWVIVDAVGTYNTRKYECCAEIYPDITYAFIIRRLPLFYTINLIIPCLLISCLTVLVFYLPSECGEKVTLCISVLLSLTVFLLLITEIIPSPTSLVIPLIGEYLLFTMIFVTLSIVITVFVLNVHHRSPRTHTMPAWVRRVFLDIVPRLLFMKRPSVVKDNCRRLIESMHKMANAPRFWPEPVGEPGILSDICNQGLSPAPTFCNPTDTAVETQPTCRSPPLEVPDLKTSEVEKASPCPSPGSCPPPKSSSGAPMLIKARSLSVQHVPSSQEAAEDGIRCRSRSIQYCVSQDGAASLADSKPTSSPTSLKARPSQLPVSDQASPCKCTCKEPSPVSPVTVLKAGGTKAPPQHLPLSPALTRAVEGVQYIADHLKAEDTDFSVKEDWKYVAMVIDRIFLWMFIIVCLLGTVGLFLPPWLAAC
Chain of Neuronal acetylcholine receptor; alpha4/beta2 (P12390 whole entry): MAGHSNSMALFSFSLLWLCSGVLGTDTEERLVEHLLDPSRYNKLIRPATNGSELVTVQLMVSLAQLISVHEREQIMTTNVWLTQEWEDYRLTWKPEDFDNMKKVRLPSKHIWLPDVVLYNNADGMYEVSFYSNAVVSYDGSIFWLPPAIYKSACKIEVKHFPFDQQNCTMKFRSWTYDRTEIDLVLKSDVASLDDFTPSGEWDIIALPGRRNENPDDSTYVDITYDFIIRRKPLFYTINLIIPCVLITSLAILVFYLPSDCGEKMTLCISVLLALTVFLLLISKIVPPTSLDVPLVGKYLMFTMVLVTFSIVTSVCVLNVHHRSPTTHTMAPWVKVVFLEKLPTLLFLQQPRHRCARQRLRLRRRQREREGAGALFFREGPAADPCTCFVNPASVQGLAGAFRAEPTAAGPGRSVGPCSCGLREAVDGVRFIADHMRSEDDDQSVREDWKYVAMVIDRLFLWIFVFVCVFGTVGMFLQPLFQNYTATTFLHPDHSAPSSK
Chain of Neuronal acetylcholine receptor subunit alpha-7 (Q05941 whole entry): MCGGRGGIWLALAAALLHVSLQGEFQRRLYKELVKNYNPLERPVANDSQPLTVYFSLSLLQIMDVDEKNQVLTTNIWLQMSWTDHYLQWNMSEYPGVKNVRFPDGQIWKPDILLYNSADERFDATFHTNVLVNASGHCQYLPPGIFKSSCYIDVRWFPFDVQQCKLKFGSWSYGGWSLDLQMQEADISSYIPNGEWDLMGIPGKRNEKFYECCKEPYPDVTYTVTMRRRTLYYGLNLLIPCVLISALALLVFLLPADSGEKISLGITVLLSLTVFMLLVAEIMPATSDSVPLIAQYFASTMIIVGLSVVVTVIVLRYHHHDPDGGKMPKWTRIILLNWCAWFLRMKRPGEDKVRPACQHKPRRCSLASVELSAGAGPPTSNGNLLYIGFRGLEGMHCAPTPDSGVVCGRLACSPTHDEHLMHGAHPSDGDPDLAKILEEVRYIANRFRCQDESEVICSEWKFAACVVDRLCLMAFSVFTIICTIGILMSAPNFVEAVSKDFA

In the case of `O=C(c1ccc(-c2ccccc2)cc1)N1C[C@@H]2CNC[C@@H](C2)C1`, the inhibition constant (Ki) in assay [1] came to 1090 nM. This counts as single-digit micromolar.

Take `O=C(c1ccccc1)N1C[C@@H]2CNC[C@@H](C2)C1`: the results for the Ki in assay [1] and in assay [2] were more than 5000 nM and more than 10000 nM, respectively.

For the compound `O=C(C#Cc1cccc2ccccc12)N1C[C@@H]2CNC[C@@H](C2)C1`, the Ki in assay [3] is more than 1000 nM; in assay [4] it was 46 nM; in assay [1], more than 1000 nM; in assay [2], more than 5000 nM.

For `O=C(/C=C/c1cccc(Br)c1)N1C[C@@H]2CNC[C@@H](C2)C1`, the Ki in assay [3] is more than 10000 nM; in assay [4], 24.6 nM.

For `O=C(/C=C/c1cccs1)N1C[C@@H]2CNC[C@@H](C2)C1`, the Ki was more than 10000 nM in assay [3], 96.9 nM in assay [4] and 2000 nM in assay [1].

With `COc1ccccc1C#CC(=O)N1C[C@@H]2CNC[C@@H](C2)C1`, the Ki is more than 1000 nM in assay [3], 242 nM in assay [4], more than 1000 nM in assay [1] and more than 5000 nM in assay [2].

For `Cc1ccc(C#CC(=O)N2C[C@@H]3CNC[C@@H](C3)C2)cc1`, the inhibition constant Ki was more than 1000 nM in assay [3], 10.9 nM in assay [4], more than 1000 nM in assay [1] and more than 5000 nM in assay [2].

As to `O=C(/C=C/c1cccc2ccccc12)N1C[C@@H]2CNC[C@@H](C2)C1`, the Ki in assay [3] was more than 1000 nM; in assay [4], 297 nM; in assay [1], more than 5000 nM; in assay [2] it was more than 5000 nM.

In the case of `O=c1c(-c2ccncc2)ccc2n1C[C@@H]1CNC[C@H]2C1`, the Ki in assay [3] was more than 10000 nM; in assay [4] it was 3.9 nM; in assay [2] it was more than 10000 nM.

As to `O=c1c(-c2cccnc2)ccc2n1C[C@@H]1CNC[C@H]2C1`, in assay [2], the Ki was more than 5000 nM.

Regarding `O=C(c1csc(-c2ccncc2)n1)N1C[C@@H]2CNC[C@@H](C2)C1`, the Ki in assay [4] was more than 1000 nM.

For the compound `O=c1c(-c2ccc3c(c2)OCO3)ccc2n1C[C@@H]1CNC[C@H]2C1`, the Ki in assay [3] was more than 10000 nM; in assay [4], 110 nM; in assay [1] it was more than 10000 nM; in assay [2], more than 10000 nM.

With `O=C(C#Cc1cccc(F)c1)N1C[C@@H]2CNC[C@@H](C2)C1`, the Ki in assay [3] is more than 1000 nM; in assay [4], 7.1 nM; in assay [1], more than 1000 nM; in assay [2], more than 5000 nM.

For the compound `COc1ccc(C#CC(=O)N2C[C@@H]3CNC[C@@H](C3)C2)cc1`, the Ki was more than 1000 nM in assay [3], 7.8 nM in assay [4], more than 1000 nM in assay [1] and more than 5000 nM in assay [2].

As for `COc1ccccc1/C=C/C(=O)N1C[C@@H]2CNC[C@@H](C2)C1`, the figures for the Ki in assay [4] and in assay [2] were 172 nM and more than 10000 nM, respectively.

With `COc1cc(CCC(=O)N2C[C@@H]3CNC[C@@H](C3)C2)cc(OC)c1OC`, the figures for the Ki in assay [3], in assay [4] and in assay [1] were more than 10000 nM, 233 nM and more than 5000 nM, respectively.

Turning to `O=C(/C=C/c1ccco1)N1C[C@@H]2CNC[C@@H](C2)C1`, the Ki in assay [3] was more than 1000 nM; in assay [4], 288 nM; in assay [1], more than 1000 nM; in assay [2], more than 5000 nM.

Take `O=C(Cc1c(F)c(F)c(F)c(F)c1F)N1C[C@@H]2CNC[C@@H](C2)C1`: in assay [4], the inhibition constant Ki is more than 5000 nM.

Take `COc1cccc(C#CC(=O)N2C[C@@H]3CNC[C@@H](C3)C2)c1`: the Ki is more than 1000 nM in assay [3], 6.3 nM in assay [4], more than 1000 nM in assay [1] and more than 5000 nM in assay [2].

Take `O=C(/C=C/c1cccc([N+](=O)[O-])c1)N1C[C@@H]2CNC[C@@H](C2)C1`: the Ki is 38.9 nM in assay [4], more than 1000 nM in assay [1] and more than 10000 nM in assay [2].

On to `O=c1cccc2n1C[C@@H]1CNC[C@H]2C1` [CYTISINICLINE], for which the Ki in assay [3] was found to be 261 nM; in assay [1] it was 18 nM; in assay [2], 1300 nM.

What is called Ki is a measure of affinity in units of concentration, obtained from inhibition or displacement.
